# Rows were chosen to be rich in hits. Some 1.9% of all compounds tested hit in one or more screens of this group.
# CXCR6 block: inhibitors of human CXCR6 receptor; inhibition, % at 20 µM; O00574; actives 0.36% (n = 360,000); CHO-K1 PathHunter CXCR6 beta-arrestin, luminescence; in the data active = inhibition above about 34%, passing the limit was not always enough;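 also: antagonist mode with CXCL16 agonist at 10 nM final; 0% = 10 nM CXCL16 with DMSO and 100% = unstimulated wells without agonist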
# APJ antag: antagonists of human APJ apelin receptor | P35414 | CHO-K1 APJ beta-arrestin complementation, luminescence | inhibition, % at 20 µM | actives 0.32% (n = 330,000);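 active = inhibition above about 40% at 20 µM, limit read from the data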;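 also: cells challenged with 10 nM apelin-13 agonist together with compound; plate controls were apelin-13 plus DMSO wells for no effect and DMSO wells lacking apelin-13 for full effect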
# Target sequence (P35414 whole entry, looked up): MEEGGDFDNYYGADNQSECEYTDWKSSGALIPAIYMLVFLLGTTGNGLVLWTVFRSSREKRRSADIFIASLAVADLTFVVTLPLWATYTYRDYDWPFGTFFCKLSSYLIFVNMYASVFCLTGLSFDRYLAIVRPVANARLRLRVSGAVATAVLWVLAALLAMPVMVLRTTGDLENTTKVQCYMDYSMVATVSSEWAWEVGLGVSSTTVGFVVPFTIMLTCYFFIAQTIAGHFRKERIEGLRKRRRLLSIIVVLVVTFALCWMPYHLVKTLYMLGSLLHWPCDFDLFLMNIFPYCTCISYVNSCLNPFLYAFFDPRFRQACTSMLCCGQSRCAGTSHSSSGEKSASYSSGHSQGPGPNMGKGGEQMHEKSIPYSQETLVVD
# CCR6 antag: antagonists of human CCR6 receptor. CHO-K1 CCR6 PathHunter beta-arrestin, luminescence, CCL20-stimulated. inhibition, % at 20 µM. actives 0.49% (n = 340,000). AID 493098;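 active = compounds whose inhibition of the agonist-driven luminescence signal at 20 µM reaches about 50%, limit read from the data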;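 also: cells stimulated with CCL20 at 14 nM final; plate controls were DMSO with CCL20 for no effect and DMSO without agonist for full effect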
# APJ agonist: activates the human apelin receptor APJ; CHO-K1 APJ PathHunter beta-arrestin, luminescence; 0% DMSO wells, 100% apelin; activation, % at 20 µM; P35414; actives 0.11% (n = 330,000);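 active = activation more than six SD over the plate average, tested at 20 µM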;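 also: 0% = DMSO alone and 100% = apelin-13 at 10 nM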
#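 Assay system: CHO-K1 cells stably expressing ProLink-tagged human APJ and arrestin–beta-gal acceptor. Compound dosing: 20 µM single point, 1% DMSO. Times: 16-18 h seeding, 90 min dark compound exposure, 60 min detection. Detection: beta-gal luminescence. Evaluation: APJ–arrestin association signal. Controls: negative DMSO alone, positive Apelin-13 at 10 nM.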
# EBI2 antag: EBI2 (human) antagonism; actives 0.81% (n = 360,000); AID 651636; inhibition, % at 5 µM; EBI2 beta-arrestin recruitment, luminescence, 7a,25-OHC stimulated; P32249; in the data active = inhibition above about 38%;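 also: enzyme fragment complementation signal reports receptor beta-arrestin coupling in cells; 0% = agonist plus DMSO wells and 100% = wells without agonist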
# H9c2 TAG inh: reduces triacylglycerol accumulation in H9c2 cells. actives 0.66% (n = 230,000). inhibition, % at 12.5 µM. AID 651582. Nile Red lipid (TAG) fluorescence; cells loaded with 200 µM oleic acid;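 active = pattern-corrected inhibition of lipid staining of at least 50% with the nuclear-stain viability signal not falling by more than 50%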;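 also: 0% = DMSO wells and 100% = triacsin C control wells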
# CXCR6 antag conf: confirmation of human CXCR6 receptor antagonists. shares compounds with CXCR6 block. CHO-K1 CXCR6 PathHunter beta-arrestin, luminescence. inhibition, % at 20 µM. actives 65% (n = 700);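 active = mean inhibition over four retests above 40%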;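 also: receptor stimulated with 10 nM CXCL16 agonist; beta-galactosidase fragment complementation upon beta-arrestin recruitment to receptor; plate controls were CXCL16 plus DMSO for no effect and DMSO without CXCL16 for full effect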
# * marks the source's active call; other numbers are inactive results; . = no result given.
SMILES,CXCR6 block,APJ antag,CCR6 antag,APJ agonist,EBI2 antag,H9c2 TAG inh,CXCR6 antag conf
O=C(Nc1nccs1)c1sc2cc(Cl)ccc2c1Cl,66.8*,31.0,72.8*,-5.8,16.1,-8.6,75.7*
CC(=O)c1ccc(OCC(=O)OCC(=O)c2ccc(S(=O)(=O)N3CCCCC3)cc2)cc1,40.2*,.,.,.,13.8,-8.4,27.0
CC(Oc1cccc(Cl)c1)C(=O)Nc1nc(-c2ccccn2)cs1 (centres undefined),70.1*,29.6,87.5*,-11.0,-1.2,-16.8,78.3*
COC(=O)c1ccc2c(=O)n(CCCN3CCOCC3)c(=S)[nH]c2c1,0.2,10.7,3.3,0.7,3.3,.,.
Cc1ccc(NC(=S)Nc2cccc(-c3n[nH]c(=S)o3)c2)cc1,14.2,-12.7,7.2,-2.6,15.7,-13.6,.
COc1ccc(-c2nn(C)c(=O)c3ccccc23)cc1NC(=O)Cn1nc(C)c2ccccc2c1=O,37.3*,36.7,65.9*,-9.6,12.4,.,46.6*
CCN1CCN(C(=O)c2ccccc2N(Cc2ccccc2)S(=O)(=O)c2ccc(OC)cc2)CC1,-3.2,-2.8,9.9,-2.7,8.0,4.3,.
COc1ccc(OC)c2c1C(=O)c1ccccc1C2=O,.,8.6,-3.4,-0.5,.,.,.
Cc1nnc(Sc2cc(NCCO)c([N+](=O)[O-])c3nonc23)s1,71.2*,.,68.4*,.,8.7,4.3,75.5*
COC(=O)c1ccc(CCc2cc(O)c(Br)cc2O)cc1,54.9*,.,.,.,1.1,7.2,48.6*
COc1ccc(-n2nnnc2S(=O)(=O)CC(=O)N2CCCCC2)cc1,48.2*,25.1,47.3,-0.7,42.9*,111.2,49.3*
CC1=C(CC/C(C)=N/NC(N)=S)C(C)(C)CCC1,45.7*,21.8,19.0,-4.0,28.9,.,14.7
Cc1ccccc1CS(=O)(=O)c1ncc(Cl)c(C(=O)Nc2ccc(F)cc2)n1,57.6*,-0.2,.,0.4,52.9*,.,58.2*
N#Cc1c(SCC(N)=O)nsc1SCc1ccccc1Cl,82.7*,1.0,18.4,-3.9,-8.1,5.6,0.3
COC(C[C@@H](O)CC(=O)COCc1ccccc1)OC,-14.4,3.6,5.7,-3.0,-1.4,7.3,.
COc1ccc(C(=O)NC(=S)Nc2ccc([N+](=O)[O-])cc2C)cc1OC,49.9*,34.1,67.7*,-10.1,13.8,.,54.8*
CC(Oc1ccccc1)C(=O)Nc1nc(-c2ccccn2)cs1 (centres undefined),37.5*,-2.6,.,-5.4,-7.3,-46.2,64.0*
Cn1cc(S(=O)(=O)N2CCNCC2)cc1C(N)=O,3.7,-14.6,-6.2,-1.5,-5.2,3.4,.
COc1ccccc1N1CCN(C(=O)C2CCN(C(=O)c3cccc(Cl)c3)CC2)CC1,-5.4,7.4,6.5,-3.1,2.3,.,.
O=C(NCCC1=CCCCC1)C1CCN(S(=O)(=O)N2CCCC2)CC1,5.0,9.9,0.7,-2.4,0.8,-7.1,.
COc1ccccc1N=Cc1nc(-c2ccccc2)oc1OC(C)=O,3.9,0.1,5.3,-3.2,-1.0,17.8,.
CN1CCN(C(=O)c2cc3cc(F)ccc3[nH]2)CC1,-1.8,6.6,7.7,0.1,11.8,.,.
Cc1ccc(NC(=O)c2nc(S(=O)(=O)Cc3ccccc3)ncc2Cl)cc1,59.3*,18.0,80.0*,0.4,34.0,.,56.7*
CCCCOC(=O)c1ccc(NC(=O)c2c(N)n(C)c(=O)[nH]c2=O)cc1,.,12.0,17.5,0.2,.,.,.
O=C(COc1ccccc1)NNC(=O)c1cc2ccccc2o1,2.3,7.6,-8.6,2.7,0.9,.,.
C=C(C)c1cccc(C(C)(C)NC(=O)NC(c2ccccc2)c2ccc(OC)cc2)c1 (centres undefined),45.4*,0.6,13.3,-4.1,-0.1,4.5,13.0
CCCOc1ccc(CN(CCC#N)C(=S)NC(=O)c2ccccc2)cc1,43.6*,16.4,.,-1.9,3.5,.,59.4*
Cc1cccc(COCCN2CCN(S(=O)(=O)c3ccccc3)CCC2=O)c1,-0.3,2.5,4.6,-6.0,-5.5,7.1,.
O=C(COC(=O)CCS(=O)(=O)c1ccccc1)Nc1ccc(N2CCCCC2)cc1,-6.5,-7.8,9.2,-1.8,-6.2,4.4,.

# Screening results: PubChem, Sanford-Burnham Center for Chemical Genomics
